Source: ChEMBL document CHEMBL1212875, “Improved inhibition of the histone acetyltransferase PCAF by an anacardic acid derivative” (Bioorg Med Chem, 2010)
The source made the active and inactive calls. The calls are words filed in the database; no cut-off is given here.

Tests used:
[1] = target: T1, Histone acetyltransferase KAT2B (Homo sapiens, UniProt Q92831); assay: Inhibition of human recombinant histone deacetylase PCAF at 1 mM by ELISA
Summary of the method: (§1)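 Indirect ELISA. Biotinylated histone H4 peptide (300 nM coating) captured on streptavidin wells. Recombinant human PCAF (240 nM solution) preincubated 15 min with inhibitor in 100 mM HEPES pH 7.4, 0.1% BSA, 0.16% Triton X-100. Reaction started with Ac-CoA (40 µM solution) for 15 min. Detection by anti-acetyl-Lys antibody, HRP secondary, TMB, A450. No-inhibitor wells = 100%, no-Ac-CoA = 0%. Triplicate; DMSO stocks.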
Target sequence in this assay (Q92831 whole entry, looked up): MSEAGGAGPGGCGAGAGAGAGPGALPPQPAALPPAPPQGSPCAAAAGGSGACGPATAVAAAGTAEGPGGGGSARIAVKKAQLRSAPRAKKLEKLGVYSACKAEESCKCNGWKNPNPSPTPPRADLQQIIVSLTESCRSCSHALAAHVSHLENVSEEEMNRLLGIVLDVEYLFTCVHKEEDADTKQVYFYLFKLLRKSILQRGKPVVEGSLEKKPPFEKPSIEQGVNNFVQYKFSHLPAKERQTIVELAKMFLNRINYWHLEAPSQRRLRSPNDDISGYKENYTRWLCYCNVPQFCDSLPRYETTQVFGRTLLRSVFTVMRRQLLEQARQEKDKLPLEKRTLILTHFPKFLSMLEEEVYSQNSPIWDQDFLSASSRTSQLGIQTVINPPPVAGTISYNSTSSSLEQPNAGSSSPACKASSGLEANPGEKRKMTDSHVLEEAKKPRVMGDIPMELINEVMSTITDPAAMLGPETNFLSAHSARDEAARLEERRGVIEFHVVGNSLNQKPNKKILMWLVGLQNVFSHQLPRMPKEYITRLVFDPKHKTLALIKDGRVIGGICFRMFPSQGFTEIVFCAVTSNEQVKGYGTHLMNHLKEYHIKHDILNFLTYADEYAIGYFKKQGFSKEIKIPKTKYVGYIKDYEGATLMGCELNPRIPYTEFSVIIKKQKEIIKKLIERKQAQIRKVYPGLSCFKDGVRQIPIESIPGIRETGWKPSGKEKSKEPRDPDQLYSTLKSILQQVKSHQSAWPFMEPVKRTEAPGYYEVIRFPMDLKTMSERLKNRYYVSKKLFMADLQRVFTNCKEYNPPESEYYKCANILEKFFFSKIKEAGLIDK

[2] = target: T1, Histone acetyltransferase KAT2B; assay: Inhibition of human recombinant histone acetyltransferase PCAF by ELISA; summary of the method: as §1
[3] = target: T1, Histone acetyltransferase KAT2B; assay: Inhibition of […] in human HepG2 cells assessed as decrease in SAHA-induced histone H4 acetylation levels at 30 uM after 24 hrs by Western blotting; type: cell-based
Summary of the method: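 HepG2 cells in DMEM with 10% heat-inactivated FBS at 37 °C, 5% CO2; grown to ~70% confluency, FBS-starved 16 h, then treated 24 h with 5 µM SAHA plus inhibitor at sub-toxic concentrations. Histones extracted, ~5 µg resolved by SDS-PAGE, immunoblotted with anti-acetyl-histone H4; densitometry with Coomassie loading check. Levels relative to untreated cells (100%), mean ± SEM of three independent experiments.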
Target sequence in this assay (Q92831 whole entry, looked up): as above

[4] = target: T1, Histone acetyltransferase KAT2B; assay: Inhibition of histone acetyltransferase PCAF in human HepG2 cells assessed as decrease in SAHA-induced histone H4 acetylation levels at 60 uM after 24 hrs by Western blotting
Target sequence in this assay (Q92831 whole entry, looked up): as above

| SMILES | inhibition [2] | other results |
| --- | --- | --- |
| O=C(O)c1c(O)cccc1OCc1ccccc1 |  | inhibition [1]: 20% |
| COc1ccccc1OCCCc1cccc(O)c1C(=O)O | Active |  |
| CCCCCCCCCCCCCCOc1cccc(O)c1C(=O)O | Active |  |
| CCCCCCCCCCc1cc(O)cc(O)c1C(=O)O | Active |  |
| CCCCCCCCCCCCCCCc1cc(O)cc(O)c1C(=O)O | Active |  |
| CCCCCOc1ccc(/C=C\c2cccc(O)c2C(=O)O)cc1 |  | IC50 [2]: 662 µM; inhibition [3]: Active; inhibition [4]: Active |
| CCCCCOc1ccc(CCc2cccc(O)c2C(=O)O)cc1 | Active |  |
| C=CC/C=C\C/C=C\CCCCCCCc1cccc(O)c1C(=O)O [ANACARDIC ACID] | Active | IC50 [2]: 1000 µM; inhibition [1]: 40%; inhibition [3]: Active; inhibition [4]: Active |
| CCCCCCCCCCc1cccc(O)c1C(=O)O | Active |  |
| CCCCCCCc1ccc(CCc2cccc(O)c2C(=O)O)cc1 | Active |  |
